This note sets out measurements from ChEMBL document CHEMBL1129055, “Synthesis, in vitro antiviral evaluation, and stability studies of bis(S-acyl-2-thioethyl) ester derivatives of 9-[2-(phosphonomethoxy)ethyl]adenine (PMEA) as potential PMEA prodrugs with improved oral bioavailability” (J Med Chem, 1996).

Data set [1] is described as follows: Half-life in culture medium. In kind it is ADME.
For data set [2], the system named is MRC5. The experiment in a line: Compound was tested for antiviral activity against the MRC-5 cells infected with HSV-2. In kind it is functional, cell-based. The conditions noted are these: Homo sapiens. The method in brief: (§1)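 Confluent cells in MEM with 5% FBS infected with 100 CCID50 virus (HSV-1 strain F or HSV-2 strain G) for 1 h at 37 °C, then exposed to compound from 1 mM to 1 uM. Cytopathic effect scored daily. EC50 is the concentration that reduces CPE by 50% once CPE is complete in untreated infected controls.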

Data set [3] can be described thus: Percent decomposition in water at specified pH 7.2. The conditions noted are these: buffer.
Data set [4] has as its system CEM-SS. The experiment in a line: (§2) Compound was tested for antiviral activity against the CEM-SS cell lines infected with HIV-1. In kind it is functional, cell-based. The conditions noted are these: Homo sapiens. Put shortly:
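CEM-SS cells infected with 100 TCID50 HIV-LAI for 30 min, unbound virus removed by two washes, then cultured 5 days with graded compound concentrations. Virus production quantified as reverse transcriptase activity in culture supernatant. EC50 derived from median effect plot of dose-effect data.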

In data set [5] the test system is CEM-SS. Described as §2. In kind it is functional. The conditions noted are these: Homo sapiens.
A short description of data set [6]: Partition coefficient (logP). In kind it is physicochemical. The conditions noted are these: octanol/water. The method in brief:
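Octanol/water partition coefficient (logP) determined by HPLC using a microscale method adapted from earlier work on nucleoside analogues.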

For data set [7], the system named is MRC5. Kind of data set: (§3) Compound was tested for antiviral activity against the MRC-5 cells infected with HSV-1. In kind it is functional. The conditions noted are these: Homo sapiens. The method in brief:
as §1

Data set [8] has as its system MT4. Kind of data set: (§4) Compound was tested for antiviral activity against the MT-4 cell lines infected with HIV-1. In kind it is functional. The conditions noted are these: Homo sapiens. The method in brief:
(§5)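 MT-4 cells infected with 50 TCID50 HIV-1 IIIB for 30 min, washed twice, then cultured 5 days with graded compound concentrations. Protection from virus-induced cytopathogenicity read by MTT reduction to formazan. EC50 taken from median effect plot of dose-effect data.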

The test system of data set [9] is Vero. Kind of data set: Compound was tested for antiviral activity against the Vero cells infected with HSV-2. In kind it is functional, cell-based. The conditions noted are these: Chlorocebus sabaeus. Put shortly: as §1
The test system of data set [10] is Vero. Kind of data set: (§6) Compound was tested for antiviral activity against the Vero cells infected with HSV-1. The conditions noted are these: Chlorocebus sabaeus. In kind it is functional, cell-based. The method in brief:
as §1

Data set [11] deals with MRC5. The data set is described as §3. In kind it is functional, cell-based. The conditions noted are these: Homo sapiens. Put shortly: as §1
The subject of data set [12] is Vero. The data set is described as §6. In kind it is functional. The conditions noted are these: Chlorocebus sabaeus.
Data set [13] concerns MT4. The description is as §4. In kind it is functional, cell-based. The conditions noted are these: Homo sapiens. Put shortly: as §5
Data set [14] in a line: Half-life in RPMI1640 medium. In kind it is ADME.

In data set [1], `CC(C)(C)C(=O)SCCOP(=O)(O)COCCn1cnc2c(N)ncnc21` gave a half-life of 230 h.
Compound `CC(=O)SCCOP(=O)(O)COCCn1cnc2c(N)ncnc21` showed a half-life in data set [1] of 19.2 h.
Same read-out and setting: under `CC(C)C(=O)SCCOP(=O)(O)COCCn1cnc2c(N)ncnc21` stands 28.8 h.
With `CC(C)C(=O)SCCOP(=O)(COCCn1cnc2c(N)ncnc21)OCCSC(=O)C(C)C`, the EC50 in the data set with MRC5 [2] turned out to be 1.2 µM; in the data set on CEM-SS [4] it was 0.09 µM; in the data set with Vero [9], 1.14 µM; in the data set with Vero [10] it was 1.35 µM; in the data set with MRC5 [11], 1.69 µM; in the data set on MT4 [13], 0.51 µM. For the same compound, the percent decomposition in data set [3] turned out to be 1.6%. In addition, the CC50 in the data set on CEM-SS [5] worked out at 13 µM; in the data set on MRC5 [7] it was 30.2 µM; in the data set with MT4 [8], 3.8 µM; in the data set with Vero [12] it was 23 µM. The lipophilicity (logP) in [6] (read-out: logP) is 2.31. The same compound gave a half-life in data set [1] of 8.3 h.
As to `CC(=O)SCCOP(=O)(COCCn1cnc2c(N)ncnc21)OCCSC(C)=O`, the EC50 came to 8.9 µM with MRC5 [2]; 0.1 µM in the data set with CEM-SS [4]; 10.2 µM with Vero [9]; 14.2 µM with Vero [10]; 12.6 µM in the data set with MRC5 [11]; 1.1 µM with MT4 [13]. The compound also showed a percent decomposition in data set [3] of 4%. Besides, the CC50 was 23 µM in the data set with CEM-SS [5], 148 µM in the data set on MRC5 [7], 7.6 µM in the data set on MT4 [8] and 126 µM in the data set with Vero [12]. Also, the logP in data set [6] (read-out: logP) was 0.32. The half-life in data set [1] was 3.7 h; in data set [14] it was greater than 24 h.
`CC(C)(C)C(=O)SCCOP(=O)(COCCn1cnc2c(N)ncnc21)OCCSC(=O)C(C)(C)C`: the EC50 in the data set on MRC5 [2] turned out to be 0.97 µM; with CEM-SS [4], 0.03 µM; in the data set with Vero [9], 1.12 µM; with Vero [10] it was 1.07 µM; with MRC5 [11], 1.43 µM; with MT4 [13], 0.65 µM. The compound also registered a percent decomposition in [3] of 3%. In addition, the CC50 in the data set on CEM-SS [5] came out at 5.8 µM; with MRC5 [7] it was 48.5 µM; in the data set on MT4 [8], 15 µM; with Vero [12], 36.8 µM. In addition, the logP in data set [6] (read-out: logP) came out at 3.41. In data set [1], this compound registered a half-life of 81.6 h.
In the case of `Nc1ncnc2c1ncn2CCOCP(=O)(OCCSSCCO)OCCSSCCO`, the EC50 in the data set on MRC5 [2] was 26.5 µM; with CEM-SS [4] it was 2 µM; in the data set on Vero [9] it was 27.4 µM; with Vero [10], 22.3 µM; in the data set with MRC5 [11], 32.3 µM; in the data set on MT4 [13], 6.9 µM. The compound further returned a percent decomposition in data set [3] of 13.9%. For the same compound, the CC50 was 67 µM in the data set on CEM-SS [5], greater than 100 µM in the data set on MRC5 [7], 50 µM in the data set with MT4 [8] and greater than 100 µM in the data set with Vero [12]. Besides, the logP in [6] (read-out: logP) stood at 0.21. For the same compound, the half-life was 38.4 h in data set [1] and greater than 24 h in data set [14].
Regarding `Nc1ncnc2c1ncn2CCOCP(=O)(OCCSC(=O)c1ccccc1)OCCSC(=O)c1ccccc1`, the EC50 came to 4.75 µM with MRC5 [2]; 0.05 µM with CEM-SS [4]; 2.89 µM in the data set with Vero [9]; 2.56 µM in the data set with Vero [10]; 3.48 µM in the data set on MRC5 [11]; 0.41 µM in the data set with MT4 [13]. The same compound gave a percent decomposition in [3] of 1.7%. Moreover, the CC50 turned out to be 3.9 µM with CEM-SS [5], 18.7 µM with MRC5 [7], 2.4 µM in the data set on MT4 [8] and 12.7 µM in the data set on Vero [12]. The logP in [6] (read-out: logP) turned out to be 3.93. Also, the half-life in data set [1] is 25.7 h.
Take `Nc1ncnc2c1ncn2CCOCP(=O)(O)OCCSC(=O)c1ccccc1`: in [1], the half-life was 64.8 h.
As to `CC(C)(C)C(=O)OCOP(=O)(COCCn1cnc2c(N)ncnc21)OCOC(=O)C(C)(C)C` [ADEFOVIR DIPIVOXIL], the EC50 in the data set with MRC5 [2] is 0.91 µM; in the data set with CEM-SS [4], 0.04 µM; in the data set on Vero [9], 1.15 µM; in the data set with Vero [10], 0.87 µM; in the data set on MRC5 [11] it was 1.23 µM; with MT4 [13], 0.08 µM. The compound further displayed a percent decomposition in data set [3] of 32.7%. Further, the CC50 with CEM-SS [5] stood at 4.4 µM; with MRC5 [7], 15.7 µM; with MT4 [8], 0.74 µM; with Vero [12] it was 22.6 µM. Moreover, in data set [6] (read-out: logP), the logP worked out at 2.48. Moreover, the half-life in data set [1] and in [14] was 5 h in each case.
Regarding `Nc1ncnc2c1ncn2CCOCP(=O)(O)O` [ADEFOVIR], the EC50 in the data set with MRC5 [2] is 33.5 µM; with CEM-SS [4], 0.42 µM; with Vero [9], 32.7 µM; in the data set with Vero [10] it was 38.5 µM; in the data set with MRC5 [11] it was 29.7 µM; in the data set on MT4 [13], greater than 10 µM. Further, the CC50 in the data set on CEM-SS [5] was greater than 10 µM; with MRC5 [7], greater than 100 µM; in the data set on MT4 [8], greater than 10 µM; with Vero [12] it was greater than 100 µM. The logP in data set [6] was -4.11.

Usually half-life stands for how long it takes for the measured level to halve. The low end stands for rapid decline, the high end for slow decline. What is called EC50 is the concentration that produces a half-maximal response. Low readings indicate higher potency in that assay, high ones lower potency in that assay. A word on the CC50: it is the concentration giving 50% cytotoxicity. In general, logP refers to a log measure of how a compound divides between an organic and an aqueous phase.
